Results from ChEMBL document CHEMBL5058577, “EUbOPEN Chemogenomics Library 2 (Multiplex)” (2022).

Tested on: Fibroblast
Experiment: Multiplex assay against human fibroblast
Type: toxicity, cell-based
Summary of the method: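 Four dyes were applied at seeding to live cells: Hoechst33342, BioTracker Green Microtubule Cytoskeleton Dye, MitoTracker Red and Annexin V Alexa Fluor 680. Imaging after compound addition used a CQ1 microscope at 37°C and 5% CO2. CellPathfinder machine-learning gating then sorted cells into Hoechst high-intensity objects or normal cells, normal cells into healthy, pyknosed or fragmented nuclei, and pyknosed cells into mitotic or apoptotic, with tubulin, mitochondrial-mass and membrane-permeability phenotypes given as per cents of healthy-nucleus cells.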

[1] = 12 h, 1 µM, compound concentration 1 uM, replicate 1
[2] = 12 h, 1 µM, compound concentration 1 uM, replicate 2
[3] = 12 h, 10 µM, compound concentration 10 uM, replicate 1
[4] = 12 h, 10 µM, compound concentration 10 uM, replicate 2
[5] = 24 h, 1 µM, compound concentration 1 uM, replicate 1
[6] = 24 h, 1 µM, compound concentration 1 uM, replicate 2
[7] = 24 h, 10 µM, compound concentration 10 uM, replicate 1
[8] = 24 h, 10 µM, compound concentration 10 uM, replicate 2
[9] = 48 h, 1 µM, compound concentration 1 uM, replicate 1
[10] = 48 h, 1 µM, compound concentration 1 uM, replicate 2
[11] = 48 h, 10 µM, compound concentration 10 uM, replicate 1
[12] = 48 h, 10 µM, compound concentration 10 uM, replicate 2

C[C@H](N)COC(=O)[C@@H](CCCCN)NC(=O)Cc1c(-c2ccc3ccccc3c2)[nH]c2c1ccc1ccccc12
Population Apoptotic (%) [1]: 32% | Population Fragmented Nuclei (%) [1]: 18% | Population Healthy Nuclei (%) [1]: 65% | Population Hoechst High Intensity Objects (%) [1]: 1% | Population Membrane Permeable-Phenotype (%) [1]: 0% | Population Mitochondria Different-Phenotype (%) [1]: 7% | Population Mitotic Cells (%) [1]: 67% | Population Normal (%) [1]: 98% | Population Pyknosed Nuclei (%) [1]: 15% | Population Tubulin-Different-Phenotype (%) [1]: 32% | Total Cell Count [1]: 179 | Population Apoptotic (%) [2]: 50% | Population Fragmented Nuclei (%) [2]: 25% | Population Healthy Nuclei (%) [2]: 51% | Population Hoechst High Intensity Objects (%) [2]: 4% | Population Membrane Permeable-Phenotype (%) [2]: 5% | Population Mitochondria Different-Phenotype (%) [2]: 4% | Population Mitotic Cells (%) [2]: 50% | Population Normal (%) [2]: 95% | Population Pyknosed Nuclei (%) [2]: 23% | Population Tubulin-Different-Phenotype (%) [2]: 36% | Total Cell Count [2]: 170 | Population Apoptotic (%) [3]: 43% | Population Fragmented Nuclei (%) [3]: 13% | Population Healthy Nuclei (%) [3]: 69% | Population Hoechst High Intensity Objects (%) [3]: 2% | Population Membrane Permeable-Phenotype (%) [3]: 1% | Population Mitochondria Different-Phenotype (%) [3]: 8% | Population Mitotic Cells (%) [3]: 56% | Population Normal (%) [3]: 97% | Population Pyknosed Nuclei (%) [3]: 16% | Population Tubulin-Different-Phenotype (%) [3]: 33% | Total Cell Count [3]: 183 | Population Apoptotic (%) [4]: 62% | Population Fragmented Nuclei (%) [4]: 32% | Population Healthy Nuclei (%) [4]: 50% | Population Hoechst High Intensity Objects (%) [4]: 7% | Population Membrane Permeable-Phenotype (%) [4]: 5% | Population Mitochondria Different-Phenotype (%) [4]: 6% | Population Mitotic Cells (%) [4]: 37% | Population Normal (%) [4]: 92% | Population Pyknosed Nuclei (%) [4]: 17% | Population Tubulin-Different-Phenotype (%) [4]: 47% | Total Cell Count [4]: 167 | Population Apoptotic (%) [5]: 53% | Population Fragmented Nuclei (%) [5]: 16% | Population Healthy Nuclei (%) [5]: 66% | Population Hoechst High Intensity Objects (%) [5]: 3% | Population Membrane Permeable-Phenotype (%) [5]: 0% | Population Mitochondria Different-Phenotype (%) [5]: 5% | Population Mitotic Cells (%) [5]: 46% | Population Normal (%) [5]: 96% | Population Pyknosed Nuclei (%) [5]: 17% | Population Tubulin-Different-Phenotype (%) [5]: 30% | Total Cell Count [5]: 179 | Population Apoptotic (%) [6]: 29% | Population Fragmented Nuclei (%) [6]: 25% | Population Healthy Nuclei (%) [6]: 54% | Population Hoechst High Intensity Objects (%) [6]: 7% | Population Membrane Permeable-Phenotype (%) [6]: 3% | Population Mitochondria Different-Phenotype (%) [6]: 7% | Population Mitotic Cells (%) [6]: 70% | Population Normal (%) [6]: 92% | Population Pyknosed Nuclei (%) [6]: 20% | Population Tubulin-Different-Phenotype (%) [6]: 39% | Total Cell Count [6]: 162 | Population Apoptotic (%) [7]: 63% | Population Fragmented Nuclei (%) [7]: 13% | Population Healthy Nuclei (%) [7]: 74% | Population Hoechst High Intensity Objects (%) [7]: 7% | Population Membrane Permeable-Phenotype (%) [7]: 0% | Population Mitochondria Different-Phenotype (%) [7]: 5% | Population Mitotic Cells (%) [7]: 36% | Population Normal (%) [7]: 92% | Population Pyknosed Nuclei (%) [7]: 11% | Population Tubulin-Different-Phenotype (%) [7]: 31% | Total Cell Count [7]: 171 | Population Apoptotic (%) [8]: 50% | Population Fragmented Nuclei (%) [8]: 36% | Population Healthy Nuclei (%) [8]: 50% | Population Hoechst High Intensity Objects (%) [8]: 6% | Population Membrane Permeable-Phenotype (%) [8]: 5% | Population Mitotic Cells (%) [8]: 50% | Population Normal (%) [8]: 93% | Population Pyknosed Nuclei (%) [8]: 13% | Population Tubulin-Different-Phenotype (%) [8]: 54% | Total Cell Count [8]: 159 | Population Apoptotic (%) [9]: 72% | Population Fragmented Nuclei (%) [9]: 21% | Population Healthy Nuclei (%) [9]: 65% | Population Hoechst High Intensity Objects (%) [9]: 5% | Population Membrane Permeable-Phenotype (%) [9]: 0% | Population Mitochondria Different-Phenotype (%) [9]: 7% | Population Mitotic Cells (%) [9]: 27% | Population Normal (%) [9]: 94% | Population Pyknosed Nuclei (%) [9]: 12% | Population Tubulin-Different-Phenotype (%) [9]: 26% | Total Cell Count [9]: 186 | Population Apoptotic (%) [10]: 51% | Population Fragmented Nuclei (%) [10]: 30% | Population Healthy Nuclei (%) [10]: 50% | Population Hoechst High Intensity Objects (%) [10]: 2% | Population Membrane Permeable-Phenotype (%) [10]: 3% | Population Mitochondria Different-Phenotype (%) [10]: 6% | Population Mitotic Cells (%) [10]: 48% | Population Normal (%) [10]: 97% | Population Pyknosed Nuclei (%) [10]: 18% | Population Tubulin-Different-Phenotype (%) [10]: 39% | Total Cell Count [10]: 169 | Population Apoptotic (%) [11]: 46% | Population Fragmented Nuclei (%) [11]: 16% | Population Healthy Nuclei (%) [11]: 68% | Population Hoechst High Intensity Objects (%) [11]: 9% | Population Membrane Permeable-Phenotype (%) [11]: 0% | Population Mitochondria Different-Phenotype (%) [11]: 4% | Population Mitotic Cells (%) [11]: 53% | Population Normal (%) [11]: 90% | Population Pyknosed Nuclei (%) [11]: 15% | Population Tubulin-Different-Phenotype (%) [11]: 35% | Total Cell Count [11]: 185 | Population Apoptotic (%) [12]: 55% | Population Fragmented Nuclei (%) [12]: 36% | Population Healthy Nuclei (%) [12]: 52% | Population Hoechst High Intensity Objects (%) [12]: 5% | Population Membrane Permeable-Phenotype (%) [12]: 7% | Population Mitochondria Different-Phenotype (%) [12]: 8% | Population Mitotic Cells (%) [12]: 44% | Population Normal (%) [12]: 94% | Population Pyknosed Nuclei (%) [12]: 11% | Population Tubulin-Different-Phenotype (%) [12]: 54% | Total Cell Count [12]: 166
